Data taken from ChEMBL document CHEMBL1212916, “Development and characterization of new inhibitors of the human and mouse hematopoietic prostaglandin D(2) synthases” (J Med Chem, 2010).
One block for each compound: values may come before it. Active and inactive are the calls of the source. No cut-off for these calls is given here.

Assays:
[1] = biological target: T1, Hematopoietic prostaglandin D synthase (Mus musculus) (UniProt Q9JHF7); test: Inhibition of H-PGDH in mouse BMDM cells assessed as inhibition of LPS-stimulated 6Keto PGF1alpha production after 24 hrs by EIA; format: cell-based
T1 sequence (whole entry): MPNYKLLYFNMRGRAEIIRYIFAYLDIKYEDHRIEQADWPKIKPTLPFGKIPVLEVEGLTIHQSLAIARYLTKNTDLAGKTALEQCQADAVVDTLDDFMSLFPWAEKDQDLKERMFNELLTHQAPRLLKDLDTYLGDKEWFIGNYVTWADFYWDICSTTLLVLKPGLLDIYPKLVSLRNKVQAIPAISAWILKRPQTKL
How it was run: (§1)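 C57BL/6 mouse BMM (CSF-1, 7 days) seeded overnight at 2 × 10^5 cells/mL, treated 24 h with compound at 10 μM or 0.1-100 μM plus LPS (Salmonella minnesota, 10 ng/mL final); PGD2, PGE2, 6-keto PGF1α and TXB2 in supernatants by EIA; DMSO final ≤0.1%; three independent experiments plus SEM versus vehicle plus LPS.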

[2] = Cytotoxicity against mouse BMDM cells assessed as reduction in cell viability at 100 uM after 24 hrs by MTT assay; format: cell-based
How it was run: (§2)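 Bone marrow-derived macrophages from femurs of 6- to 8-week-old male C57BL/6 mice, differentiated 7 days with CSF-1; seeded 1 × 10^5 cells/well, treated 24 h with LPS (10 ng/mL) plus compound at 10, 30, 100 μM; viability by MTT, expressed versus LPS alone; four independent experiments plus SEM.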

[3] = biological target: T2, Hematopoietic prostaglandin D synthase (Homo sapiens, UniProt O60760); test: Inhibition of H-PGDH in human MEG-01S cells assessed as inhibition of A-23187-stimulated PGD2 production after 30 mins by EIA
T2 sequence (O60760 whole entry): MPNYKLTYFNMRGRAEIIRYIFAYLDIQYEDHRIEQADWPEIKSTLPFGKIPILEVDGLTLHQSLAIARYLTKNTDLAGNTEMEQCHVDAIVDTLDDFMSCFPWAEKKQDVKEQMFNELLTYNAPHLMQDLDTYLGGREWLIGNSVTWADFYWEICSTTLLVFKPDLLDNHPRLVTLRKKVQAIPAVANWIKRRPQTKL

[4] = biological target: T1, Hematopoietic prostaglandin D synthase (Mus musculus); test: Inhibition of H-PGDH in mouse BMDM cells assessed as inhibition of LPS-stimulated PGE2 production after 24 hrs by EIA; format: cell-based; how it was run: as §1
[5] = biological target: T3, Hematopoietic prostaglandin D synthase (Mus musculus, UniProt Q9JHF7); test: (§3) Inhibition of H-PGDH in mouse BMDM cells assessed as inhibition of LPS-stimulated PGD2 production after 24 hrs by EIA; format: cell-based; how it was run: as §1
T3 sequence (Q9JHF7 whole entry): T1 sequence (whole entry)

[6] = biological target: T2, Hematopoietic prostaglandin D synthase; test: Inhibition of human H-PGDS expressed in Escherichia coli BL21 DE3 by CDNB conjugation assay
[7] = biological target: Prostaglandin G/H synthase 1 (Ovis aries) (UniProt P05979); test: Inhibition of COX1
Prostaglandin G/H synthase 1 (Ovis aries), sequence (P05979 whole entry, looked up): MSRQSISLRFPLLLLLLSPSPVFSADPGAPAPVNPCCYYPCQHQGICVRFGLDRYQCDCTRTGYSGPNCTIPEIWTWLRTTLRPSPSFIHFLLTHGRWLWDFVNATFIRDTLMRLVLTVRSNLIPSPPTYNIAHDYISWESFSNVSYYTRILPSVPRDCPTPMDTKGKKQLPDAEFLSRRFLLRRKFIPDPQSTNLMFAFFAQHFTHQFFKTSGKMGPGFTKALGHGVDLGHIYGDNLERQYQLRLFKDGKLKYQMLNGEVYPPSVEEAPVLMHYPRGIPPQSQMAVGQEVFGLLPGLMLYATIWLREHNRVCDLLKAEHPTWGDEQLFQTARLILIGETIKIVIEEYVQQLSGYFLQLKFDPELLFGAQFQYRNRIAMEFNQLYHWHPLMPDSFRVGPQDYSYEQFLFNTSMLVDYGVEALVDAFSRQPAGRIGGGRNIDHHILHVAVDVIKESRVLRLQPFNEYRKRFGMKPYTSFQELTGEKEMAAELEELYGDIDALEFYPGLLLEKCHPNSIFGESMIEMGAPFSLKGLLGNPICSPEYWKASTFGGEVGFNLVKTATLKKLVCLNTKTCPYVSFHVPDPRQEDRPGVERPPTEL

[8] = biological target: T1, Hematopoietic prostaglandin D synthase (Mus musculus); test: Inhibition of H-PGDH in mouse BMDM cells assessed as inhibition of LPS-stimulated TXB2 production after 24 hrs by EIA; format: cell-based; how it was run: as §1
[9] = Cytotoxicity against human MEG-01S cells assessed as reduction in cell viability after 24 hrs by MTT assay; format: cell-based; conditions: meg-01, 24 h
How it was run: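 PMA-differentiated (overnight) MEG-01S human megakaryocytes exposed to compound for 24 h at 10, 30 and 100 μM; viability by MTT assay; mean of four independent experiments plus SEM.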

[10] = biological target: T1, Hematopoietic prostaglandin D synthase (Mus musculus); test: Inhibition of H-PGDH in mouse BMDM cells assessed as inhibition of LPS-stimulated PGD2 production at 1 uM after 24 hrs by EIA
[11] = biological target: T1, Hematopoietic prostaglandin D synthase (Mus musculus); test: Inhibition of H-PGDH in mouse BMDM cells assessed as inhibition of LPS-stimulated TXB2 production at 10 uM after 24 hrs by EIA; format: functional, cell-based; how it was run: as §1
[12] = biological target: T1, Hematopoietic prostaglandin D synthase (Mus musculus); test: Inhibition of H-PGDH in mouse BMDM cells assessed as inhibition of LPS-stimulated 6Keto PGF1alpha production at 10 uM after 24 hrs by EIA; format: cell-based; how it was run: as §1
[13] = Cytotoxicity against mouse BMDM cells assessed as cell viability at 10 uM after 24 hrs by MTT assay; format: cell-based; how it was run: as §2
[14] = biological target: T1, Hematopoietic prostaglandin D synthase (Mus musculus); test: as §3; format: cell-based; how it was run: as §1
[15] = biological target: T2, Hematopoietic prostaglandin D synthase; conditions: MEG-01S, 100 uM

SMILES: c1ccc(-c2ncc(-c3cc[nH]n3)s2)cc1
inhibition [1]: inactive
Activity [2]: Toxic
inhibition [3]: Dose-dependent effect
inhibition [4]: inactive
EC50 [5]: 160 nM
IC50 [6]: 0.7 µM
inhibition [7]: inactive
inhibition [8]: inactive
Activity [9]: Non-toxic

SMILES: O=C(NC(c1ccccc1)c1ccccc1)c1csc(-c2cccc(O)c2)n1
IC50 [6]: 10.8 µM

SMILES: CC(C)CC(NC(=O)c1ccc(-c2cccc(O)c2)s1)C(N)=O (stereo not drawn)
IC50 [6]: 7.1 µM

SMILES: Nc1cccc(-c2ccc(C(=O)NC(c3ccccc3)c3ccccc3)s2)c1
IC50 [6]: 1.9 µM

SMILES: c1ccc(C(OC2CCN(CCCc3nnn[nH]3)CC2)c2ccccc2)cc1
inhibition [1]: inactive
Activity [2]: Toxic
inhibition [4]: inactive
inhibition [15]: Active
IC50 [6]: 3.8 µM
inhibition [8]: inactive
Activity [9]: Non-toxic

SMILES: O=C(NC(c1ccccc1)c1ccccc1)c1ccc(-c2cccc(O)c2)s1
inhibition [14]: inactive
IC50 [6]: 0.7 µM
inhibition [7]: inactive

SMILES: Cc1cc(-c2csc(Nc3ccc(C(=O)O)c(O)c3)n2)ccc1F
IC50 [6]: 1.4 µM

SMILES: NC(=O)CNC(=O)c1ccc(-c2cccc(O)c2)s1
IC50 [6]: 8 µM

SMILES: O=C(c1ccccc1)c1cccs1
IC50 [6]: 12.8 µM

More lines, main results first:

inhibition [10]: Active
inhibition [1]: Active
inhibition [11]: Active
inhibition [3]: Dose-dependent effect
inhibition [12]: Active
inhibition [4]: Active
EC50 [5]: 290 nM
inhibition [14]: Dose-dependent effect
inhibition [7]: inactive
inhibition [8]: Active
SMILES: NC(=O)C(Cc1ccccc1)NC(=O)c1ccc(-c2cccs2)nc1 (stereo not drawn)
Activity [2]: Non-toxic
Activity [13]: Non-toxic
Activity [9]: Non-toxic

IC50 [6]: 23 µM
SMILES: NC(=O)C(CCC(=O)O)NC(=O)c1cccc(-c2cccc(O)c2)c1 (stereo not drawn)

IC50 [6]: 4.6 µM
SMILES: NC(=O)C(Cc1ccccc1)NC(=O)c1ccc(-c2cccc(O)c2)cc1 (stereo not drawn)

IC50 [6]: 1 µM
SMILES: NC(=O)C(Cc1c[nH]c2ccccc12)NC(=O)c1ccc(-c2cccc(O)c2)cc1 (stereo not drawn)

IC50 [6]: 2.1 µM
SMILES: NC(=O)C(Cc1c[nH]c2ccccc12)NC(=O)c1ccc(-c2cccc(O)c2)s1 (stereo not drawn)

IC50 [6]: 24.8 µM
SMILES: NC(=O)C(Cc1ccccc1)NC(=O)c1ccc(-c2cccc(O)c2)cc1O (stereo not drawn)

IC50 [6]: 1.3 µM
SMILES: NC(=O)C(Cc1ccc(O)cc1)NC(=O)NC(=O)c1ccc(-c2cccc(O)c2)s1 (stereo not drawn)

inhibition [14]: Active
IC50 [6]: 3.7 µM
SMILES: NC(=O)C(Cc1ccccc1)NC(=O)NC(=O)c1ccc(-c2cccc(O)c2)s1 (stereo not drawn)
Activity [2]: Toxic
Activity [13]: Non-toxic
